Assays:
Type in all cases: functional
Conditions in all cases: read-out: DIZ
[1] = test system: Salmonella enterica; assay: Antibacterial activity against Salmonella enterica at 12 ug/well after 24 hrs by agar well diffusion method
Procedure, shortened: (§1)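 Colonies subcultured from nutrient agar into nutrient broth, grown 37 °C for 18 h, then inoculated onto Mueller-Hinton agar plates (four plates). Wells cut with sterile 5 mm glass tube; […] of 100 µg/ml DMSO solution added per well; incubated 37 °C for 24 h before reading inhibition. Data from duplicate or triplicate experiments.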

[2] = test system: Micrococcus luteus; assay: Antibacterial activity against Micrococcus luteus at 12 ug/well after 24 hrs by agar well diffusion method; procedure, shortened: as §1
[3] = test system: Bacillus subtilis; assay: Antibacterial activity against Bacillus subtilis at 12 ug/well after 24 hrs by agar well diffusion method; procedure, shortened: as §1
[4] = test system: Pseudomonas aeruginosa; assay: Antibacterial activity against Pseudomonas aeruginosa at 12 ug/well after 24 hrs by agar well diffusion method; procedure, shortened: as §1

## NC1=C(C(=O)c2c[nH]c3ccccc23)C(c2ccc(F)cc2)c2c(ccc3ccccc23)O1 (centres undefined)
[1]
  zone of inhibition at 12 µg/disc: 6 mm
[2]
  zone of inhibition at 12 µg/disc: 30 mm
[3]
  zone of inhibition at 12 µg/disc: 11 mm

## NC1=C(C(=O)c2c[nH]c3ccccc23)C(c2ccc(Cl)cc2)c2c(ccc3ccccc23)O1 (centres undefined)
[1]
  zone of inhibition at 12 µg/disc: 17 mm
[2]
  zone of inhibition at 12 µg/disc: 8 mm

## NC1=C(C(=O)c2c[nH]c3ccccc23)C(c2ccc(Br)cc2)c2c(ccc3ccccc23)O1 (centres undefined)
[2]
  zone of inhibition at 12 µg/disc: 10 mm

## NC1=C(C(=O)c2c[nH]c3ccccc23)C(c2cccc([N+](=O)[O-])c2)c2c(ccc3ccccc23)O1 (centres undefined)
[2]
  zone of inhibition at 12 µg/disc: 29 mm
[3]
  zone of inhibition at 12 µg/disc: 8 mm

## COc1cccc(C2C(C(=O)c3c[nH]c4ccccc34)=C(N)Oc3ccc4ccccc4c32)c1 (centres undefined)
[2]
  zone of inhibition at 12 µg/disc: 35 mm
[4]
  zone of inhibition at 12 µg/disc: 17 mm

## NC1=C(C(=O)c2c[nH]c3ccccc23)C(c2ccc(C3C(C(=O)c4c[nH]c5ccccc45)=C(N)Oc4ccc5ccccc5c43)cc2)c2c(ccc3ccccc23)O1 (centres undefined)
[2]
  zone of inhibition at 12 µg/disc: 7 mm

## NC1=C(C(=O)c2c[nH]c3ccc(Br)cc23)C(c2ccc(Cl)cc2)c2c(ccc3ccccc23)O1 (centres undefined)
[2]
  zone of inhibition at 12 µg/disc: 45 mm
[3]
  zone of inhibition at 12 µg/disc: 6 mm

## NC1=C(C(=O)c2c[nH]c3ccc(Br)cc23)C(c2ccc(Cl)cc2Cl)c2c(ccc3ccccc23)O1 (centres undefined)
[2]
  zone of inhibition at 12 µg/disc: 30 mm

## NC1=C(C(=O)c2c[nH]c3ccc(Br)cc23)C(c2cccnc2)c2c(ccc3ccccc23)O1 (centres undefined)
[1]
  zone of inhibition at 12 µg/disc: 6 mm
[2]
  zone of inhibition at 12 µg/disc: 11 mm

## NC1=C(C(=O)c2c[nH]c3ccc(Br)cc23)C(c2ccc(C3C(C(=O)c4c[nH]c5ccc(Br)cc45)=C(N)Oc4ccc5ccccc5c43)cc2)c2c(ccc3ccccc23)O1 (centres undefined)
[2]
  zone of inhibition at 12 µg/disc: 30 mm
[3]
  zone of inhibition at 12 µg/disc: 6 mm

## Cc1[nH]c2ccccc2c1C(=O)C1=C(N)Oc2ccc3ccccc3c2C1c1ccc(Cl)cc1Cl (centres undefined)
[1]
  zone of inhibition at 12 µg/disc: 15 mm
[2]
  zone of inhibition at 12 µg/disc: 50 mm
[4]
  zone of inhibition at 12 µg/disc: 15 mm

## CC[C@H]1OC(=O)[C@H](C)[C@@H](O[C@H]2C[C@@](C)(OC)[C@@H](O)[C@H](C)O2)[C@H](C)[C@@H](O[C@@H]2O[C@H](C)C[C@H](N(C)C)[C@H]2O)[C@](C)(O)C[C@@H](C)C(=O)[C@H](C)[C@@H](O)[C@]1(C)O [ERYTHROMYCIN]
[1]
  zone of inhibition at 12 µg/disc: 8 mm
[2]
  zone of inhibition at 12 µg/disc: 10 mm
[3]
  zone of inhibition at 12 µg/disc: 12 mm
[4]
  zone of inhibition at 12 µg/disc: 10 mm

## CN(C)[C@@H]1C(O)=C(C(N)=O)C(=O)[C@@]2(O)C(O)=C3C(=O)c4c(O)cccc4[C@@](C)(O)[C@H]3C[C@@H]12 [TETRACYCLINE]
[1]
  zone of inhibition at 12 µg/disc: 7 mm
[2]
  zone of inhibition at 12 µg/disc: 16 mm
[3]
  zone of inhibition at 12 µg/disc: 14 mm
[4]
  zone of inhibition at 12 µg/disc: 18 mm
